BaF3 tox = parental Ba/F3 cell viability inhibition, counter-screen for JAK2V617F inhibitor project, murine pro-B, CellTiter-Glo luminescence. CellTiter-Glo ATP luminescence. inhibition, % at 5.6 µM. 220,000 tested, 1.1% active. AID 1486, 2009;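 active means inhibition above a per-campaign cutoff, the mean inhibition of all tested compounds plus 3 SD, cut at about 27% in these data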;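 further: 0% = DMSO wells and 100% = JAK Inhibitor I control wells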
Ba/F3 V617F tox = reduced viability of JAK2V617F-dependent Ba/F3 cells, primary screen, JAK2V617F inhibitor project, cell-based, Ba/F3 EpoR-JAK2V617F, luminescence. 220,000 tested, 1.1% active. ATP luminescence. inhibition, % at 5.6 µM;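 active means inhibition above the campaign mean plus 3 SD over all tested compounds, cut at about 24% in these data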;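 further: cytokine-independent growth of Ba/F3 cells driven by EpoR plus mutant JAK2; 0% = DMSO-treated cells and 100% = JAK inhibitor I control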
bCat nuc transl = modulators of beta-catenin nuclear translocation, primary screen, imaging, HeLa cells, immunofluorescence, high-content; nuclear translocation activity, % at 5 µM; 190,000 tested, 0.3% active;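 active means nuclear translocation activity above 50% at 5 µM, with a well cell count of 50 or more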;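 further: per-cell ratio of nuclear to cytoplasmic median beta-catenin stain intensity; plate controls were DMSO negative control for no effect and GSK-3 inhibitor IX positive control for full effect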
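Technique: fluorescence imaging of beta-catenin antibody stain plus DAPI / Material: human HeLa cell line / Incubation: compound treatment 24 h, 37°C, 5% CO2 / Read-out basis: % activation of per-cell nuclear versus cytoplasmic median beta-catenin signal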
APP transl inh = inhibitors of APP translation via 5'UTR reporter, primary screen, APP 5'UTR luciferase, SH-SY5Y cells; SH-SY5Y APP 5'UTR-luciferase reporter, luminescence; inhibition, % at 2 µM; 190,000 tested, 0.82% active;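 active means inhibition above a set limit, derived from the sample mean plus 3 SD, cut at about 45% in these data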
Lmaj promast = Leishmania major promastigote growth inhibition, primary screen | Leishmania major promastigotes, resazurin fluorescence viability | inhibition, % at 10 µM | 200,000 tested, 9% active | AID 1063, 2008; in the data active means inhibition above about 50%;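 further: promastigotes grown with compound for 44 hours at 28 °C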
MT stabilizer = microtubule stabilizers in HeLa cells, primary screen, imaging, high-content imaging; HeLa tubulin immunostaining HCS, 24 h; share of cells brighter than vehicle mean+2SD; % tubulin-high responders, % at 10 µM; 200,000 tested, 0.83% active;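 active means plate Z-score above 3 for both tubulin-high and condensed-nucleus cell shares, with cell loss under 80%, at 10 µM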;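 further: anti alpha tubulin signal scored within the nucleus-defined area of each cell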
Numbers without * were called inactive; . = no result given. Sampled rows, rich in hits. Any-hit rate of the full collection: about 9.6%.

SMILES	BaF3 tox	Ba/F3 V617F tox	bCat nuc transl	APP transl inh	Lmaj promast	MT stabilizer
Cn1c(SCC(=O)Nc2cccnc2)nnc1-c1ccccc1F	2	-4	-1	0	-5	4
COc1ccc(CC(=O)Nc2nnc(C)s2)cc1	0	-2	3	7	-7	1
COC(=O)[C@@]1(Cc2ccc(F)cc2)[C@H]2c3cc(C(=O)N(C)C)n(Cc4ccc(OC(F)(F)F)cc4)c3C[C@H]2CN1C(=O)c1ccccc1	7	1	-2	2	83*	4
O=c1c2c(nc3n1CCS3)c1cc(F)ccc1n2Cc1cc(=O)n2cc(Cl)ccc2n1	-2	-6	1	.	.	.
COC(=O)c1ccccc1NC(=O)c1ccccc1N(C)S(C)(=O)=O	1	-4	1	-6	19	2
O=C(CO)N/N=C/c1cccc(Cl)c1Cl	3	-3	12	-6	-8	2
S=C(NCc1cccnc1)Nc1cccc2ccccc12	-2	-6	-2	18	92*	3
Cn1c(=O)c2c(nc(SCCN3CCOCC3)n2Cc2ccc(F)cc2)n(C)c1=O	0	-4	-1	6	1	2
S=c1[nH]nc(-c2ccc3ccccc3n2)n1-c1ccccc1Cl	0	-6	-2	5	52*	3
CC(C)CCNC(=O)COc1ccc(C(=O)c2ccccc2)cc1	7	1	-2	12	-4	2
N#Cc1c(N)nc2c(c1N)CC(CCl)O2 (centres undefined)	0	-2	.	2	57*	2
COc1ccc(NS(=O)(=O)c2ccc(N3CCOCC3)c(NC(=O)c3ccc(OC)cc3)c2)cc1	42*	41*	-2	-4	82*	3
CCOc1ccc2[nH]c3c(N4CCN(c5ccccn5)CC4)ncnc3c2c1	4	1	.	6	28	5
Cc1ccc(-c2nc(NCc3cccnc3)c3ccccc3n2)cc1	11	7	.	.	83*	4
O=CNCCCc1nc2ccccc2n1Cc1cccc2ccccc12	7	3	.	-12	93*	1
CS(=O)(=O)N1CCN(C2CCN(Cc3ccccc3)CC2)CC1	0	-1	-1	16	77*	4
Cc1ccc(C)c(C(=O)CN2C3=NCCCN3c3ccccc32)c1	4	8	1	-17	78*	4
CC(=O)Nc1ccc(S(=O)(=O)N(Cc2ccccc2)C(C)C)cc1	50*	32*	0	-3	3	2
CCOC(=O)N/N=C(\C)c1ccccc1OC(F)F	5	-4	0	9	-1	4
COc1cc(/C=N\NC(=O)c2ccccc2F)ccc1Oc1ccc([N+](=O)[O-])cn1	0	0	6	.	.	.
COc1ccc(CN(C(=O)c2nsc(Cl)c2Cl)C(C(=O)NC2CCCC2)c2ccc(C)cc2)cc1 (centres undefined)	7	-1	0	.	71*	4
CCC(=O)NC(=S)Nc1ccc(NC(=O)c2cccc([N+](=O)[O-])c2C)cc1	3	2	-1	-11	58*	2
CN(c1cccc(NC(=O)CN(c2ccc(F)cc2)S(C)(=O)=O)c1)S(C)(=O)=O	0	-4	2	-8	4	4
COc1cc(NC(=O)CN2C(=O)NC(C)(c3ccc4ccccc4c3)C2=O)c(C)cc1[N+](=O)[O-] (centres undefined)	1	2	2	-19	30	6
CCn1c(NCc2ccco2)nc2ccccc21	11	5	-1	12	0	2
SMILES	BaF3 tox	Ba/F3 V617F tox	bCat nuc transl	APP transl inh	Lmaj promast	MT stabilizer
CCOC(=O)c1c(C)nc2sc(C(N)=O)c(N)c2c1-c1ccc(OC)cc1	-1	-4	-5	64*	94*	1
Cc1sc2ncnc(NCC3COc4ccccc4O3)c2c1C (centres undefined)	73*	53*	0	8	43	3
Cc1ccc(C(=O)N2CCN(c3ccc([N+](=O)[O-])c(N4CCOCC4)c3)CC2)cc1	1	-2	-2	12	8	4
CC(C)Sc1nc2ccc(N3C(=O)C4CCCCC4C3=O)cc2s1 (centres undefined)	6	1	1	-1	-4	2
CCOCCCNC(=O)/C=C1\Sc2ccccc2N(Cc2ccccc2F)C1=O	-1	-2	0	-25	10	2
COc1cccc(/C=N/NC(=O)c2cc3cc([N+](=O)[O-])ccc3s2)c1O	0	-4	-4	51*	100*	5
Cc1ccc(CN2CCN(Cc3ccc(-n4cccn4)cc3)CC2CCO)cc1 (centres undefined)	0	-5	-1	17	62*	1
O=C(NC1CCCCC1)C(c1cccnc1)N(CCc1ccccc1)C(=O)Cc1cccs1 (centres undefined)	0	-1	-2	-4	95*	2
O=C(c1nnsc1S(=O)c1ccc(Cl)cc1)N1CCOCC1 (centres undefined)	40*	90*	-3	48*	100*	6
CSc1nc(N)nc(SCC(=O)Nc2cccc(F)c2)c1C#N	5	-4	1	-17	9	3
COc1ccc(C(C(=O)NC2CCCC2)N(C(=O)c2ccoc2C)c2ccc(C)cc2)cc1 (centres undefined)	4	-1	1	2	25	2
O=C(N/N=C/c1ccc(Cl)c([N+](=O)[O-])c1)c1cc(-c2ccccc2)nc2ccccc12	3	-2	-4	3	24	70
CCOC(=O)/C=C/C(=O)Nc1ccc(S(=O)(=O)N(C)c2ccccc2)cc1	1	0	-1	-15	25	4
Cc1cc2cc(CN(Cc3nnnn3C3CCCCC3)CC3CCCO3)c(=O)[nH]c2cc1C (centres undefined)	-2	-4	4	-18	82*	3
CCCCNc1cc(F)nc(N)n1	1	-2	.	11	-6	5
O=C(NCCO)c1cc2ccccc2cc1O	3	-1	1	2	-6	4
CC1=NOC(=O)/C1=C\c1ccc(-c2ccc(Cl)c(C(=O)O)c2)o1	5	0	1	1	-5	2
c1ccc(C2c3c(ccc4ccccc34)Oc3ncn4nc(-c5ccco5)nc4c32)cc1 (centres undefined)	4	1	-1	-13	47	12*
O=C(NC(Cc1c[nH]c2ccccc12)C(=O)OCC(=O)c1cccc2ccccc12)c1cccs1 (centres undefined)	6	-2	1	2	-1	5
COc1cc(C2=NOC(C(=O)NCc3cccs3)C2)cc(OC)c1OC (centres undefined)	77*	82*	.	.	-4	27
c1ccc(C2C3=C(CCCC3)Nc3ncnn32)cc1 (centres undefined)	2	-3	-3	18	-3	2
